Measured values collected from several papers.
Compare with care: the assays were run in different laboratories.
Target: Aurora kinase C (AURKC, Homo sapiens, UniProt Q9UQB9)
One construct used (Q9UQB9 1-309): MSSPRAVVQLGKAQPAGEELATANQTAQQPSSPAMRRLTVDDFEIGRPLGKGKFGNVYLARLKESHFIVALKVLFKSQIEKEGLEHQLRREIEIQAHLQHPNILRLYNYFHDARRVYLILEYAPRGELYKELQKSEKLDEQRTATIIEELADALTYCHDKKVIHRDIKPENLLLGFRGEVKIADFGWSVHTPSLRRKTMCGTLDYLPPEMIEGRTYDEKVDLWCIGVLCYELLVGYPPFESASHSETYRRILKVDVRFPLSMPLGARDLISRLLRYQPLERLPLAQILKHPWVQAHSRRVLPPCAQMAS

C#Cc1n[nH]c2c(-c3cn(C(C)c4ccccn4)c(=O)[nH]c3=O)cc(F)cc12 (stereo not shown) — inhibition (enzyme activity; inhibitor; 1 µM): 1.7%
Nc1ncc(-c2nc(N3CCOCC3)nc(N3CCOCC3)n2)c(C(F)F)n1 — remaining binding (binding; competition with immobilised ligand; 10 µM): 91%
Cn1cc(-c2cc(F)cc(N3CCn4c(cc5c4CCCC5)C3=O)c2CO)cc(Nc2ccc(N3CCN(C4COC4)CC3)cn2)c1=O — inhibition (enzyme activity; inhibitor; 0.1 µM): 5%
Cn1cncc1[C@](O)(COc1ccc(C#N)cc1-c1ccc(OC(F)(F)F)cc1)c1ccc(C#N)cc1 — remaining binding (cell-free assay; competition with immobilised ligand; 1 µM): 100%
COc1cc(Nc2ncc(F)c(Nc3ccc4c(n3)NC(=O)C(C)(C)O4)n2)cc(OC)c1OC — inhibition (binding; competition with immobilised ligand; 10 µM): 95%
O=c1[nH]c2ccccc2n1C1CCN(Cc2ccc(-c3[nH]c4cc5ncnc5cc4nc3-c3ccccc3)cc2)CC1 — remaining signal (cell-free assay; 0.5 µM): 96%
N#CC1(c2ccccn2)CCN(Cc2cc(C(=O)O)c(=O)n3ccccc23)CC1 — remaining binding (cell-free assay; competition with immobilised ligand; 1 µM): 94%
Cn1cc(-c2cccc(N3CCc4c(sc5c4CC(C)(C)C5)C3=O)c2CO)cc(Nc2ccncn2)c1=O — inhibition (enzyme activity; inhibitor; 1 µM): 5%
CC(C)(C)c1cc(C=C(C#N)C#N)cc(Br)c1O — remaining activity (enzyme activity; inhibitor; 0.5 µM): 87.6%
COc1ncccc1-c1cnn2ccc(N3CCN(C(=O)OC(C)C)CC3)nc12 — remaining binding (binding; competition with immobilised ligand; 1 µM): 56%
